Data on 13 compounds can be found in ChEMBL document CHEMBL1833894, “The effect of a bromide leaving group on the properties of nitro analogs of the duocarmycins as hypoxia-activated prodrugs and phosphate pre-prodrugs for antitumor therapy” (Bioorg Med Chem, 2011).

Molecules are shown by their SMILES. Bounds are passed on as bounds.

Data set [1] has as its system HT-29. As to the kind of experiment: Cytotoxicity against human HT29 cells assessed as reduction in cell density compound treated for 4 hrs under oxic condition measured after 5 days by sulforhodamine B assay. The class given is functional, cell-based. In a few lines: (§1)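 Log-phase monolayers exposed to drug for 4 h under aerobic (20% O₂) or anoxic (<20 ppm O₂) conditions, then stained with sulforhodamine B 5 days later. IC50 interpolated as the concentration cutting cell density to 50% of same-plate controls; mean of 3–6 experiments.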
(The SRB assay estimates cell density from bound dye.)

For data set [2], the system named is HT-29. In words: Cytotoxicity against human HT29 cells assessed as reduction in cell density compound treated for 4 hrs under hypoxic condition measured after 5 days by sulforhodamine B assay. The class given is functional, cell-based. In outline: as §1
The subject of data set [3] is HT-29. As to the kind of experiment: Ratio IC50 for human HT29 cells under oxic condition to IC50 for human HT29 cells under hypoxic condition. The class given is functional. In outline:
(§2)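 Oxic IC50 divided by hypoxic IC50 (4 h exposure at 20% O₂ vs <20 ppm O₂, sulforhodamine B read-out 5 days later), taken as means of intraexperiment ratios over 2–6 experiments.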

The test system of data set [4] is SiHa. In words: Cytotoxicity against human SiHa cells assessed as reduction in cell density compound treated for 4 hrs under oxic condition measured after 5 days by sulforhodamine B assay. The class given is functional, cell-based. In a few lines: as §1
Data set [5] deals with SiHa. As to the kind of experiment: Cytotoxicity against human SiHa cells assessed as reduction in cell density compound treated for 4 hrs under hypoxic condition measured after 5 days by sulforhodamine B assay. The class given is functional, cell-based. In outline:
as §1

Data set [6] has as its system SiHa. As to the kind of experiment: Ratio IC50 for human SiHa cells under oxic condition to IC50 for human SiHa cells under hypoxic condition. The class given is functional. In a few lines: as §2
Data set [7] has as its system SiHa. As to the kind of experiment: Antitumor activity against human SiHa cells xenografted in CD1-Foxn1nu/nu nude mouse assessed as log10 clonogens/g tumor at 42 umol/kg, iv measured after 18 hrs (reference value: 7.15 +/- 0.01 to 7.62 +/- 0.2 no unit). The class given is functional. (In general: A xenograft is tissue or cells of one species grown in another, often human tumour cells in immunodeficient mice.)

Data set [8] relates to SiHa. As to the kind of experiment: Antitumor activity against human SiHa cells xenografted in CD1-Foxn1nu/nu nude mouse assessed as log10 clonogens/g tumor at 42 umol/kg, iv administered 5 mins after irradiated with gamma-15 Gy measured after 18 hrs (reference value: 5.34 +/- 0.04 to 5.73 +/- 0.15 no unit). The class given is functional.
The test system of data set [9] is SiHa. As to the kind of experiment: Antitumor activity against human SiHa cells xenografted in CD1-Foxn1nu/nu nude mouse assessed as hypoxic log10 cell kill at 42 umol/kg, iv administered 5 mins after irradiated with gamma-15 Gy measured after 18 hrs. The class given is functional. In a few lines:
(§3)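 Male nude mice bearing subcutaneous SiHa tumours, from 10⁷ cultured cells, randomised at a mean diameter of 8–10 mm. Phosphate given iv in phosphate-buffered saline with 4 equiv sodium bicarbonate, 5 min after whole-body cobalt-60 15 Gy. Tumours excised 18 h later for clonogenic assay (log10 clonogens/g), 5 mice per group. Hypoxic log cell kill = radiation + drug versus radiation alone; ANOVA with Holm-Sidak.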

For data set [10], the system named is SiHa. As to the kind of experiment: Antitumor activity against human SiHa cells xenografted in CD1-Foxn1nu/nu nude mouse assessed as log10 clonogens/g tumor at 30 umol/kg, iv measured after 18 hrs (reference value: 7.15 +/- 0.01 to 7.62 +/- 0.2 no unit). The class given is functional.
For data set [11], the system named is SiHa. In words: Antitumor activity against human SiHa cells xenografted in CD1-Foxn1nu/nu nude mouse assessed as log10 clonogens/g tumor at 30 umol/kg, iv administered 5 mins after irradiated with gamma-15 Gy measured after 18 hrs (reference value: 5.34 +/- 0.04 to 5.73 +/- 0.15 no unit). The class given is functional.
Data set [12] concerns SiHa. As to the kind of experiment: Antitumor activity against human SiHa cells xenografted in CD1-Foxn1nu/nu nude mouse assessed as hypoxic log10 cell kill at 30 umol/kg, iv administered 5 mins after irradiated with gamma-15 Gy measured after 18 hrs. The class given is functional. In outline: as §3
Data set [13] in a line: Aqueous solubility of the compound. The class given is physicochemical.
Data set [14] relates to SK-OV-3. As to the kind of experiment: Cytotoxicity against human SKOV3 cells under oxic condition relative to hypoxic condition. The class given is functional.
For data set [15], the system named is HT-29. In words: Cytotoxicity against human HT29 cells under oxic condition relative to hypoxic condition. The class given is functional. In outline: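 Log-phase HT29 monolayers exposed to drug for 4 h under aerobic (20% O₂) or anoxic (<20 ppm O₂) conditions, then sulforhodamine B staining 5 days later. IC50 interpolated as the concentration cutting cell density to 50% of same-plate controls. Ratio = IC50(oxic)/IC50(hypoxic), taken as the mean of intraexperiment ratios over 2–6 experiments.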

The IC50 is the concentration that gives 50% inhibition. As to `COc1cc2cc(C(=O)N3CC(CBr)c4c3cc([N+](=O)[O-])c3cc(S(=O)(=O)NCCO)ccc43)[nH]c2c(OC)c1OC` (configuration not stated), the IC50 in data set [1] amounted to 12300 nM; in [2], 1350 nM; in data set [4], 2610 nM; in data set [5], 270 nM. Also, the “Ratio IC50” value in data set [3] and in [6] was 10 throughout.

Regarding `COc1ccc(/C=C/C(=O)N2CC(CBr)c3c2cc([N+](=O)[O-])c2cc(S(=O)(=O)NCCO)ccc32)cc1` (configuration not stated), the IC50 in [1] was 2450 nM; in data set [2], below 100 nM; in [4] it was 1440 nM; in data set [5], 120 nM. In addition, the “Ratio IC50” value is on record as above 25 in data set [3] and 17 in [6].

With `O=C(c1cc2cc(OCCN3CCOCC3)ccc2[nH]1)N1CC(CBr)c2c1cc([N+](=O)[O-])c1cc(S(=O)(=O)NCCO)ccc21` (configuration not stated), the IC50 was 22400 nM in data set [1], 440 nM in [2], 11700 nM in data set [4] and 280 nM in [5]. The “Ratio IC50” value in [3] is listed as 52; in data set [6], 43.

For `O=C(/C=C/c1ccc(OCCN2CCOCC2)cc1)N1CC(CBr)c2c1cc([N+](=O)[O-])c1cc(S(=O)(=O)NCCO)ccc21` (configuration not stated), the 50% inhibitory concentration (IC50) in [1] was 11200 nM; in data set [2], 80 nM; in data set [4], 2720 nM; in data set [5], 90 nM. Besides, the “Ratio IC50” value in data set [3] came out at 286; in [6] it was 41.

On to `COc1cc2cc(C(=O)N3CC(CCl)c4c3cc([N+](=O)[O-])c3cc(S(=O)(=O)NCCO)ccc43)[nH]c2c(OC)c1OC` (configuration not stated), for which the IC50 worked out at 28000 nM in data set [1], 11000 nM in [2], 13000 nM in data set [4] and 3500 nM in [5]. For the same compound, the “Ratio IC50” value in data set [3] was determined as 2.1; in data set [6], 16.

Take `CN(C)CCOc1ccc2[nH]c(C(=O)N3CC(CCl)c4c3cc([N+](=O)[O-])c3cc(S(=O)(=O)NCCO)ccc43)cc2c1` (configuration not stated): the IC50 in data set [1] is 9300 nM; in data set [2], 90 nM; in [4], 2000 nM; in data set [5] it was 70 nM. Moreover, the “Ratio IC50” value in [3] amounted to 160; in [6], 46.

With `COc1cc2cc(C(=O)N3CC(CBr)c4c3cc([N+](=O)[O-])c3cc(S(=O)(=O)NCCOP(=O)(O)O)ccc43)[nH]c2c(OC)c1OC` (configuration not stated), the Activity in [7] amounted to 6.51; in data set [8] it was 3.62. Moreover, the LCK in [9] is 1.84.

On to `COc1ccc(/C=C/C(=O)N2CC(CBr)c3c2cc([N+](=O)[O-])c2cc(S(=O)(=O)NCCOP(=O)(O)O)ccc32)cc1` (configuration not stated), for which the Activity in data set [7] stood at 7.07; in [8], 4.5. The LCK in [9] came to 0.87.

For the compound `O=C(c1cc2cc(OCCN3CCOCC3)ccc2[nH]1)N1CC(CBr)c2c1cc([N+](=O)[O-])c1cc(S(=O)(=O)NCCOP(=O)(O)O)ccc21` (configuration not stated), the values for the Activity in data set [7] and in [8] were 6.05 and 2.6, respectively. In data set [9], the LCK is on record as 2.8.

Take `O=C(/C=C/c1ccc(OCCN2CCOCC2)cc1)N1CC(CBr)c2c1cc([N+](=O)[O-])c1cc(S(=O)(=O)NCCOP(=O)(O)O)ccc21` (configuration not stated): the results for the Activity in [10] and in [11] were 7.01 and 3.78, respectively. Further, the LCK in [12] was found to be 1.56.

Take `COc1cc2cc(C(=O)N3CC(CCl)c4c3cc([N+](=O)[O-])c3cc(S(=O)(=O)NCCOP(=O)(O)O)ccc43)[nH]c2c(OC)c1OC` (configuration not stated): the values for the Activity in [7] and in data set [8] were 7.29 and 4.96, respectively. Besides, in data set [9], the LCK worked out at 0.55.

As a reminder, the solubility is the concentration that dissolves in the medium under given conditions. `CN(C)CCOc1ccc2[nH]c(C(=O)N3CC(CCl)c4c3cc([N+](=O)[O-])c3cc(S(=O)(=O)NCCOP(=O)(O)O)ccc43)cc2c1` (configuration not stated): the Activity is 6.89 in [7] and 3.9 in data set [8]. Besides, the LCK in data set [9] stood at 1.83. The compound further returned a solubility in [13] above 2000 µM.

For `CN(C)CCOc1ccc2[nH]c(C(=O)N3CC(CCl)c4c3cc([N+](=O)[O-])c3cc(S(N)(=O)=O)ccc43)cc2c1` (configuration not stated), the Ratio in data set [14] was determined as 275; in data set [15], 330.
